Screening data as filed in PubChem.
Most compounds without a hit are left out; they make up all but 2.3% or so of the library.
TRPC6 inhibitor – mouse TRPC6 channel inhibition; Q61143; HEK293-TRPC6, membrane potential dye, ACh-evoked depolarization; stronger effect = lower value; B-score at 10 µM; hit rate 1.1% among 310,000;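 active = B-score under library mean minus 3 SD, initial fluorescence not abnormally high, positive integrated signal ratio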;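 also: B-score derived from integrated fluorescence ratio over the kinetic read; more negative B-score means stronger inhibition of depolarization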
Target sequence (Q61143 whole entry, looked up): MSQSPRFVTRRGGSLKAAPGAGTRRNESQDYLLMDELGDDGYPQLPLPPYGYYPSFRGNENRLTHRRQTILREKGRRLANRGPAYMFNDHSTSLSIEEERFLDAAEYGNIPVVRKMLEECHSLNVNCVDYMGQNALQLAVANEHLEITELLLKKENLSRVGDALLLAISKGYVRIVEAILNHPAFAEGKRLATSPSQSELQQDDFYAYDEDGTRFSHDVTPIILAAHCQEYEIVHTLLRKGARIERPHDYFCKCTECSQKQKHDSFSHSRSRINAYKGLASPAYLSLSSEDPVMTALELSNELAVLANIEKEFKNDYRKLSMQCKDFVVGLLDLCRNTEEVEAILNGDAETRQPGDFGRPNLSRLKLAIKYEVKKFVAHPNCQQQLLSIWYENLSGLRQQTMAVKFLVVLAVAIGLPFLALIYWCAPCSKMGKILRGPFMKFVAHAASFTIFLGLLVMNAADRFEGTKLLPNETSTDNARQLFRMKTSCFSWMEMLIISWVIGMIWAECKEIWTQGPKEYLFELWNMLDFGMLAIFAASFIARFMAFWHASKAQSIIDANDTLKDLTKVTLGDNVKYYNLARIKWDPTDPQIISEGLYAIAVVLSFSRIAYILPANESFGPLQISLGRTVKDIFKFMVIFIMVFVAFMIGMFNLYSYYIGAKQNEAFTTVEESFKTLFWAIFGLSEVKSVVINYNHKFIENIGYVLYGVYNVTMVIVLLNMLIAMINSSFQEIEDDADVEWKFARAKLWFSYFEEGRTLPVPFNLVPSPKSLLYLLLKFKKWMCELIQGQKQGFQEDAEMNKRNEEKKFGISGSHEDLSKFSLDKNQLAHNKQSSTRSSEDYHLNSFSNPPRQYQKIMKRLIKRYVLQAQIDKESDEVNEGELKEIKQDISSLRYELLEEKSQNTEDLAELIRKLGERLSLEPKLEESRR
TRPC4 act – opens the mouse TRPC4 cation channel | HEK293 TRPC4beta/mu-opioid, Fluo4 calcium fluorescence; stronger effect = higher value | B-score at 10 µM | hit rate 0.49% among 310,000 | Q9QUQ5 | AID 2237;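 active = B-score above 5 SD of library B-scores, and initial fluorescence ratio not above library mean plus 5 SD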;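 also: positive B-score marks a calcium rise read as TRPC4 activation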
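Incubation: 45 min room-temperature Fluo4 loading, 110 s read / System: HEK293 cells stably co-expressing mouse TRPC4beta and mu-opioid receptor / Signal: Fluo4 fluorescence, kinetic / Control set: buffer (low) and maximal DAMGO (high) / Measure: integrated baseline-normalised fluorescence ratio, converted to per-well B score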
TRPC6 act – activators of mouse TRPC6 channel. Q61143. HEK293-TRPC6 membrane potential dye fluorescence; stronger effect = higher value. B-score at 10 µM. hit rate 0.13% among 310,000;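 active = B-score of the integrated fluorescence ratio above library mean plus 3 SD, and starting fluorescence ratio within library mean plus 5 SD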;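 also: higher score means more depolarization so channel activation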
TRPC4 block – blocks the mouse TRPC4 cation channel; HEK293 TRPC4beta/mu-opioid, DAMGO-evoked Fluo4 calcium flux; stronger effect = lower value; hit rate 0.39% among 300,000; B-score at 10 µM; Q9QUQ5; AID 2247;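 active = B-score over 3 SD under the library average, no early fluorescence shift, positive overall ratio signal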
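material = TRPC4beta/mu-opioid receptor HEK293 cell line | probe or stimulus = sequential submaximal and maximal DAMGO stimulation | compound dosing = one concentration per compound | measured by = Fluo4 Ca2+ flux fluorescence | evaluation = integrated fluorescence ratio relative to baseline, converted to per-well B score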
TRPC4 PAM – allosterically enhances the mouse TRPC4 cation channel; HEK293 TRPC4beta/mu-opioid, DAMGO EC20, Fluo-4 Ca2+ flux; stronger effect = higher value; B-score at 10 µM; hit rate 0.42% among 310,000;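 active = B-score of calcium response area above 5 SD of library B-scores, with initial fluorescence ratio within 5 SD of library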;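 also: B-score of integrated fluorescence ratio over time as area under calcium response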
Active calls of the source: *; i = inactive; nt = no result given.

SMILES	TRPC6 inhibitor	TRPC4 act	TRPC6 act	TRPC4 block	TRPC4 PAM
NC(=O)c1ccc(N2CCN(c3ncc(C(F)(F)F)cc3Cl)CC2)cc1	i	i	i	i	17*
O=C(N=C1SC2CS(=O)(=O)CC2N1c1ccc(F)c(Cl)c1)C1CCCO1 (stereo not given)	i	i	i	i	i
CCCCNCCCOc1ccc(C)cc1Br	i	i	i	i	i
CC(=O)OCC1O[C@@H](O[C@@H]2C[C@H]3C(C)(C)[C@H](OC(C)=O)CC[C@]3(C)[C@H]3CC[C@]45C[C@]4(CC[C@H]5[C@@H](C)C[C@@H](O)[C@H](O)C(C)(C)O)[C@@]32C)[C@H](O)[C@@H](O)[C@@H]1O (stereo not given in full)	i	110*	i	i	i
CCOC(=O)N1CCC(N2Cc3cccc(C(=O)Nc4ccc(N(CC)CC)cc4C)c3C2=O)CC1	i	i	i	i	i
Cc1cc(C(=O)NC2CCCN(Cc3ccc(Cl)cc3)C2)c(C)o1 (stereo not given)	i	i	i	i	i
COc1cccc(CC2(CO)CCCN(Cc3ccccc3-c3ccco3)C2)c1 (stereo not given)	i	43*	i	-7*	i
C=C(C)CNC(=O)c1ccc2nc(Cc3ccc(OC)cc3)oc2c1	i	i	i	i	i
Cc1cc(C(=O)NCC(c2ccco2)N(C)C)ccc1[N+](=O)[O-] (stereo not given)	i	71*	i	i	i
S=c1[nH]nc(-c2ccccc2)n1Cc1ccccc1	i	i	i	i	i
CC(C)c1ccc(C2=NN(c3ccccc3)C(=O)CC2)cc1	i	i	i	i	11*
Cc1ccc(N(C(=O)c2snc(C(N)=O)c2N)C(C(=O)NCC2CCCO2)c2ccc3ncccc3c2)cc1 (stereo not given)	i	i	i	i	i
O=C(C1CCCO1)N1CCN(C(=S)Nc2ccc(Cl)cc2)CC1 (stereo not given)	i	i	i	i	i
Cc1cccc(C)c1OCC(=O)Nc1ccc(N2CCOCC2)cc1	i	i	i	i	i
COc1ccc(-c2n[nH]c(C)c2-c2ccc(Cl)cc2)c(O)c1	i	i	i	i	i
CCOc1ccccc1NC(=O)CSc1nc2ccccc2c(=O)n1CC1CCCO1 (stereo not given)	i	i	i	-6*	i
O=C(O)c1ccc(N/N=C/c2ccc(-c3cccc(Cl)c3)o2)cc1	i	i	i	-6*	i
CCOC(=O)C1(Cc2cccc(F)c2)CCN(CCCn2cccn2)CC1	i	i	i	i	i
Cc1c(N(C)S(=O)(=O)c2cc(C(=O)Nc3ccccn3)ccc2Cl)c(=O)n(-c2ccccc2)n1C	i	i	i	-5*	i
O=c1c(Cc2ccccc2)c(O)ccn1CCc1cnc[nH]1	i	129*	i	i	i
CC(C)(C)OC(=O)N1CCC(c2c(C(=O)N3CCN(C(=O)c4ccco4)CC3)cnn2-c2ccc(F)cc2)CC1	i	i	i	i	i
N#CCCn1c(SCC(=O)Nc2ccc(N3CCOCC3)cc2)nc2ccccc21	i	i	i	i	i
CCN1CCN(c2ncc(C(=O)Nc3cc(Cl)ccc3OC)c3ccccc23)CC1	i	i	i	i	12*
Cc1cc(N2CCOCC2)nc(NCc2ccccc2)n1	i	i	i	i	i
CN(Cc1ccccc1)Cc1nc2c(c(=O)n(C)c(=O)n2C)n1Cc1ccc(F)cc1	i	i	i	i	i
SMILES	TRPC6 inhibitor	TRPC4 act	TRPC6 act	TRPC4 block	TRPC4 PAM
CC(=O)c1ccc(NC(=O)Nc2cccnc2)cc1	i	i	i	i	i
CCCNc1nc2ccccc2n2c(C)nnc12	i	i	i	-6*	i
Cc1onc(-c2ccccc2Cl)c1C(=O)Nc1ccc(S(=O)(=O)N2CCCC2)cc1	i	i	i	i	10*
CN(C)CCCn1c(=O)n(Cc2ccco2)c(=O)c2c3c(sc21)CCCCC3	i	i	i	i	i
CCOC(=O)C(CCCCCOc1ccc([N+](=O)[O-])cc1)C(=O)OCC	i	i	i	i	23*
Cn1nnnc1SCC(=O)Nc1cc(S(=O)(=O)N2CCCC2)ccc1Cl	i	i	i	i	i
CCOC(=O)c1c(NC(=O)COC(=O)Cn2cnc3c2c(=O)n(C)c(=O)n3C)sc(C)c1CC	i	i	i	-7*	i
Cc1ccsc1/C=C(\C#N)C(=O)Nc1c(C)n(C)n(-c2ccccc2)c1=O	i	i	i	i	11*
O=C(Cc1cccs1)N1CCN(c2ccc([N+](=O)[O-])cc2)CC1	i	i	i	i	i
O=C(NCCc1cnc[nH]1)c1ccc(-c2ccccc2)cc1	i	106*	i	i	i
N#Cc1cccc2c1-c1ccccc1/C2=N/NC(N)=O	i	i	i	-6*	i
COc1cccc(CNc2ccc([N+](=O)[O-])cc2C)c1	i	i	i	i	i
CCC(C)NC(=S)N1CCN(C(c2ccccc2)c2ccccc2)CC1 (stereo not given)	i	i	i	i	i
COCCC(=O)N1CCCC(CCC(=O)NCc2ccc(F)c(F)c2)C1 (stereo not given)	i	i	i	i	i
O=C(NCc1ccccc1)C1=C[C@H](c2ccccc2)C[C@H](OCc2ccc(CO)cc2)O1	i	176*	i	i	i
CCN1CCN(c2ccc(S(=O)(=O)N3CCCCC3)cc2NC(=O)C(C)Oc2ccc(F)cc2)CC1 (stereo not given)	i	96*	i	i	i
C/C(=N\O)C(=O)OC1CC(C)CCC1C(C)C (stereo not given)	i	i	i	i	13*
Oc1[nH]c2ccccc2c1N=NC(=S)NCC1CCCO1 (stereo not given)	i	i	i	i	i
O=C(Nc1nc(-c2cccs2)cs1)c1ccc(Cl)cc1	i	i	i	i	i
O=C(Nc1ccc(F)cc1)c1cccc2c1C(=O)N(CC1CCCO1)C2 (stereo not given)	i	i	i	i	i
O=C(Nc1ccc(CN2CCOCC2)cc1)c1ccc(-c2cccc([N+](=O)[O-])c2)o1	i	i	i	i	i
Cc1ccccc1C(=O)Nc1cc(S(=O)(=O)N2CCCCC2)ccc1N1CCN(C)CC1	i	i	i	i	11*
c1ccc2cc(OCCCn3ccnc3)ccc2c1	i	53*	i	i	11*
Cc1ccc(N(C(=O)c2snc(C(N)=O)c2N)C(C(=O)NCC2CCCO2)c2ccc(C)o2)c(C)c1 (stereo not given)	i	i	i	-7*	i
Cc1cccc2cc(CN(Cc3nnnn3C3CCCC3)C3CCCCC3)c(=O)[nH]c12	i	i	i	i	i
SMILES	TRPC6 inhibitor	TRPC4 act	TRPC6 act	TRPC4 block	TRPC4 PAM
Cc1sc2ncnc(NCC(c3ccco3)N(C)C)c2c1C (stereo not given)	i	188*	i	i	i
Cc1cc(NCCN2CCCCC2)n2c(nc3ccccc32)c1C#N	-8.1*	i	i	i	i
CC(=O)N(Cc1c(C)nn(-c2ccccc2)c1Cl)c1ccc(Cl)cc1	i	i	i	i	i
c1ccc(-c2csc(-n3cccn3)n2)cc1	i	i	i	i	i
CC1(C)CC(NCCN2CCN(C3=CC(=C(C#N)C#N)CC(C)(C)C3)CC2)=CC(=C(C#N)C#N)C1	i	55*	i	nt	i
CC(CCCCC(=O)Nc1ccc(C(F)(F)F)cc1)NCCc1cnc[nH]1 (stereo not given)	i	i	i	i	i
O=C(NC1CCCC1)c1sc(=S)n2c1[nH]c(=O)c1ccccc12	i	83*	i	i	i
